We go through two compounds from ChEMBL document CHEMBL4118021, “Studies of TAK1-centered polypharmacology with novel covalent TAK1 inhibitors” (Bioorg Med Chem, 2017).

Calls of active or inactive are those of the source. The calls are words filed in the database; no cut-off is given here.

For test [1], the target named is T1, Dual specificity mitogen-activated protein kinase kinase 3 (Homo sapiens) (UniProt P46734).
T1 sequence (whole entry): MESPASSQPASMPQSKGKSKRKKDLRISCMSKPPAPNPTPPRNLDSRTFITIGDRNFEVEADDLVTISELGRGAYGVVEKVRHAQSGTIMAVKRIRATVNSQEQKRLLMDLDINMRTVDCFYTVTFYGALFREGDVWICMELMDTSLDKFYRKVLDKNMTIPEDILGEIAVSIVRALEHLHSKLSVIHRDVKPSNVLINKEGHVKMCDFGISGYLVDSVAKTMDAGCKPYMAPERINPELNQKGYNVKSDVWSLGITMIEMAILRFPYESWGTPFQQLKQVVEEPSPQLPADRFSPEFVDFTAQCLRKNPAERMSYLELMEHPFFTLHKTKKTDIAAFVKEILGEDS
Description: Inhibition of full length human MEK3 (1 to 318 residues) expressed in mammalian expression system assessed as enzyme activity at 10 uM by KINOMEScan assay relative to control. Details: scale not given: the % may be the effect or the level left. The gist of the method:
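In vitro ATP-site competition binding assay (KinomeScan) across a panel of 456 kinases. Compound was tested at 1 and 10 μM. The read-out is the binding inhibition score relative to control.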

Test [2] has as its target Tropomyosin alpha-3 chain (Homo sapiens) (UniProt P06753). Description: Binding affinity to TPM3 in human NCI-H23 cells at 1 uM by mass spectrometry based pull down assay. The format is cell-based.
The target of test [3] is Actin-related protein 3 (Homo sapiens) (UniProt P61158). Kind of test: Binding affinity to ACTR3 in human NCI-H23 cells at 1 uM by mass spectrometry based pull down assay. The format is cell-based. Put shortly:
(§1)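 NCI-H23 or NCI-H358 cells were grown and lysed. Lysates were incubated overnight at 4 °C with 1 μM biotinylated covalent probe or DMSO, then pulled down on streptavidin beads. Proteins were run on polyacrylamide gels and stained with Coomassie. Bands were excised, digested and identified by mass spectrometry.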

Test [4] deals with 14-3-3 protein epsilon (Homo sapiens) (UniProt P62258). Kind of test: Binding affinity to YWHAE in human NCI-H23 cells at 1 uM by mass spectrometry based pull down assay. The format is cell-based.
14-3-3 protein epsilon (Homo sapiens), sequence (P62258 whole entry): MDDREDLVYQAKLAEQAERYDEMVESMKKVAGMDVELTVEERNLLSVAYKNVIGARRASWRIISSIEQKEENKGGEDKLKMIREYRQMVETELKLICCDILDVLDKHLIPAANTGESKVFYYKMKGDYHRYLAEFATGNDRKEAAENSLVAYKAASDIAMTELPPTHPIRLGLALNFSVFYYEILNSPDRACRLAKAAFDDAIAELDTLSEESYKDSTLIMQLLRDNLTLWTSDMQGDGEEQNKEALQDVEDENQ
Test [5] deals with Proteasome activator complex subunit 1 (Homo sapiens) (UniProt Q06323). Kind of test: Binding affinity to PSME1 in human NCI-H23 cells at 1 uM by mass spectrometry based pull down assay. The format is cell-based.
Test [6] has as its target Bridging integrator 3 (Homo sapiens) (UniProt Q9NQY0). Kind of test: Binding affinity to BIN3 in human NCI-H23 cells at 1 uM by mass spectrometry based pull down assay. The format is cell-based.
Test [7] has as its target RuvB-like 1 (Homo sapiens) (UniProt Q9Y265). Description: Binding affinity to RUVBL1 in human NCI-H23 cells at 1 uM by mass spectrometry based pull down assay. The format is cell-based.
In test [8] the target is T2, Dual specificity mitogen-activated protein kinase kinase 7 (Homo sapiens) (UniProt O14733).
T2 sequence (whole entry): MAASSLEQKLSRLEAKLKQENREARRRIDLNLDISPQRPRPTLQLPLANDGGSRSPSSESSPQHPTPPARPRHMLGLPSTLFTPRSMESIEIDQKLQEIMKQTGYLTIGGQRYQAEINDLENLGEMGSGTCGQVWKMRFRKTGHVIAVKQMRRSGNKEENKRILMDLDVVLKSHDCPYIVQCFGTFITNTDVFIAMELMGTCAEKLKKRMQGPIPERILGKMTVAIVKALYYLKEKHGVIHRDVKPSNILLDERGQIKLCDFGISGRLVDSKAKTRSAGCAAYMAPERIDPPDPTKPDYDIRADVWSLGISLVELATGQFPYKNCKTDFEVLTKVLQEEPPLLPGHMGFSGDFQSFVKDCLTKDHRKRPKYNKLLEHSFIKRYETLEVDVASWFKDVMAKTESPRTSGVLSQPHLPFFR
Description: Binding affinity to MAP2K7 in human NCI-H23 cells at 1 uM by mass spectrometry based pull down assay. The format is cell-based.

Test [9] addresses LIM domain kinase 1 (Homo sapiens) (UniProt P53667). Description: Binding affinity to LIMK1 in human NCI-H358 cells at 1 uM by mass spectrometry based pull down assay. The format is cell-based.
The target in test [10] is T3, Mitogen-activated protein kinase kinase kinase 7 (Homo sapiens) (UniProt O43318).
T3 sequence (whole entry): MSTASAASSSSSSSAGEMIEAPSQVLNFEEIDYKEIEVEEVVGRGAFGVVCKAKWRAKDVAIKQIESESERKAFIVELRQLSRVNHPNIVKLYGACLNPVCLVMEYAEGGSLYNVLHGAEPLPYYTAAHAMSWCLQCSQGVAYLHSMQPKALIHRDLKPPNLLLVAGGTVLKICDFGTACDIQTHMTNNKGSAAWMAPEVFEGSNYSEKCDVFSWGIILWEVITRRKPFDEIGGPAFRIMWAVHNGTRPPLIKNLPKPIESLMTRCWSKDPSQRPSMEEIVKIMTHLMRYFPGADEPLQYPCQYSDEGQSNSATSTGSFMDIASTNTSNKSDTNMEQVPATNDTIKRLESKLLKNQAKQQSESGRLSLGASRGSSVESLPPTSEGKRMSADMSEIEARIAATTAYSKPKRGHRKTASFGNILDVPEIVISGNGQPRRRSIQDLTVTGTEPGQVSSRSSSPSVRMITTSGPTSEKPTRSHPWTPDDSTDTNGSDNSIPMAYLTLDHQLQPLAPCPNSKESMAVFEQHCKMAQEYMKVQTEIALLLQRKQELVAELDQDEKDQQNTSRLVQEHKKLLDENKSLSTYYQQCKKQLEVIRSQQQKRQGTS
Kind of test: Binding affinity to MAP3K7 in human NCI-H358 cells at 1 uM by mass spectrometry based pull down assay. The format is cell-based.

The target of test [11] is ADP-ribose glycohydrolase OARD1 (Homo sapiens) (UniProt Q9Y530). Description: Binding affinity to OARD1 in human NCI-H358 cells at 1 uM by mass spectrometry based pull down assay. The format is cell-based.
ADP-ribose glycohydrolase OARD1 (Homo sapiens), sequence (Q9Y530 whole entry): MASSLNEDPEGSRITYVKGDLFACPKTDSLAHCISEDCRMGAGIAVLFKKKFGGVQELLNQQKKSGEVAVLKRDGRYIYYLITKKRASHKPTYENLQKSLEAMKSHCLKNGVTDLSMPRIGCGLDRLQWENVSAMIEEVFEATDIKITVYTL
The target in test [12] is N-acetyl-D-glucosamine kinase (Homo sapiens) (UniProt Q9UJ70). Kind of test: Binding affinity to NAGK in human NCI-H358 cells at 1 uM by mass spectrometry based pull down assay. The format is cell-based.
Test [13] deals with AP2-associated protein kinase 1 (Homo sapiens) (UniProt Q2M2I8). Kind of test: Binding affinity to AAK1 in human NCI-H358 cells at 1 uM by mass spectrometry based pull down assay. The format is cell-based. The gist of the method:
as §1

Test [14] deals with Lactoylglutathione lyase (Homo sapiens) (UniProt Q04760). Description: Binding affinity to GLO1 in human NCI-H358 cells at 1 uM by mass spectrometry based pull down assay. The format is cell-based.
Lactoylglutathione lyase (Homo sapiens), sequence (Q04760 2-184 limits assumed): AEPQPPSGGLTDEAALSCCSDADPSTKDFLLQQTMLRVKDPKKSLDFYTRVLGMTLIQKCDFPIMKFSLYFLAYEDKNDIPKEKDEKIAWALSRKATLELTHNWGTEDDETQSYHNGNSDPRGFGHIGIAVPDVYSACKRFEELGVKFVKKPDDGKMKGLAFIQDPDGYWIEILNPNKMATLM
Test [15] has as its target Ribosomal protein S6 kinase alpha-4 (Homo sapiens) (UniProt O75676). Description: Binding affinity to RPS6KA4 in human NCI-H358 cells at 1 uM by mass spectrometry based pull down assay. The format is cell-based.
In test [16] the target is ATP-dependent RNA helicase DHX15 (Homo sapiens) (UniProt O43143). Description: Binding affinity to DHX15 in human NCI-H358 cells at 1 uM by mass spectrometry based pull down assay. The format is cell-based.
ATP-dependent RNA helicase DHX15 (Homo sapiens), sequence (O43143 whole entry): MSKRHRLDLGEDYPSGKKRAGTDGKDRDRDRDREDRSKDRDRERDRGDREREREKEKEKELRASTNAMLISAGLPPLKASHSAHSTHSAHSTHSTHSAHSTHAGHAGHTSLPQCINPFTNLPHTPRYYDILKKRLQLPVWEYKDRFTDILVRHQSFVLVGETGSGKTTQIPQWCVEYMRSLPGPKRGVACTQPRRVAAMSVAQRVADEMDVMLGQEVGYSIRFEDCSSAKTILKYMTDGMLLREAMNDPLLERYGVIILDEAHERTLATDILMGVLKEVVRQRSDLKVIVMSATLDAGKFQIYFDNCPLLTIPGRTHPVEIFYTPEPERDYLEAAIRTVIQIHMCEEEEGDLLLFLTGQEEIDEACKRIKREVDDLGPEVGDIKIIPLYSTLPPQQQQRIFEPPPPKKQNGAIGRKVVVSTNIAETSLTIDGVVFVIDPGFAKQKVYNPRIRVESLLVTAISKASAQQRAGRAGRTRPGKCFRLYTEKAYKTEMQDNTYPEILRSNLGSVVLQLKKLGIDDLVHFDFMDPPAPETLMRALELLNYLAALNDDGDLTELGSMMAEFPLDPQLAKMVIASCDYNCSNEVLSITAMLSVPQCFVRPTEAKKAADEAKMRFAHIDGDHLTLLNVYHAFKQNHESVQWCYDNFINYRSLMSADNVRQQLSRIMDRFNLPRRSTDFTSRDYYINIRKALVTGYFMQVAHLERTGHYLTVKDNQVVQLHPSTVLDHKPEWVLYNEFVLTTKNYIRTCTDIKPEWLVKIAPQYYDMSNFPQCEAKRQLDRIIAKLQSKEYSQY
For test [17], the target named is Heterogeneous nuclear ribonucleoprotein D0 (Homo sapiens) (UniProt Q14103). Description: Binding affinity to HNRNPD in human NCI-H358 cells at 1 uM by mass spectrometry based pull down assay. The format is cell-based.
Heterogeneous nuclear ribonucleoprotein D0 (Homo sapiens), sequence (Q14103 whole entry): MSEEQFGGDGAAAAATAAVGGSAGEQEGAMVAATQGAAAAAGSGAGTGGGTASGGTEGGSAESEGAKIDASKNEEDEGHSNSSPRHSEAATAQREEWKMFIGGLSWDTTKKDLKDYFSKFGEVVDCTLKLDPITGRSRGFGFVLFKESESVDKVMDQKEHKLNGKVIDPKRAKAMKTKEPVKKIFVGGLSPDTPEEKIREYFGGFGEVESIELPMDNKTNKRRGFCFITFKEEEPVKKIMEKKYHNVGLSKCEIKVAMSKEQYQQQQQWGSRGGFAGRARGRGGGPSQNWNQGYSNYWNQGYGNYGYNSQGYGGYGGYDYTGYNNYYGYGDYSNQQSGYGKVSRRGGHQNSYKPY
The target in test [18] is Tubulin beta-2A chain (Homo sapiens) (UniProt Q13885). Description: Binding affinity to TUBB2A in human NCI-H358 cells at 1 uM by mass spectrometry based pull down assay. The format is cell-based.

AP2-associated protein kinase 1 (Homo sapiens), sequence (Q2M2I8 whole entry, looked up): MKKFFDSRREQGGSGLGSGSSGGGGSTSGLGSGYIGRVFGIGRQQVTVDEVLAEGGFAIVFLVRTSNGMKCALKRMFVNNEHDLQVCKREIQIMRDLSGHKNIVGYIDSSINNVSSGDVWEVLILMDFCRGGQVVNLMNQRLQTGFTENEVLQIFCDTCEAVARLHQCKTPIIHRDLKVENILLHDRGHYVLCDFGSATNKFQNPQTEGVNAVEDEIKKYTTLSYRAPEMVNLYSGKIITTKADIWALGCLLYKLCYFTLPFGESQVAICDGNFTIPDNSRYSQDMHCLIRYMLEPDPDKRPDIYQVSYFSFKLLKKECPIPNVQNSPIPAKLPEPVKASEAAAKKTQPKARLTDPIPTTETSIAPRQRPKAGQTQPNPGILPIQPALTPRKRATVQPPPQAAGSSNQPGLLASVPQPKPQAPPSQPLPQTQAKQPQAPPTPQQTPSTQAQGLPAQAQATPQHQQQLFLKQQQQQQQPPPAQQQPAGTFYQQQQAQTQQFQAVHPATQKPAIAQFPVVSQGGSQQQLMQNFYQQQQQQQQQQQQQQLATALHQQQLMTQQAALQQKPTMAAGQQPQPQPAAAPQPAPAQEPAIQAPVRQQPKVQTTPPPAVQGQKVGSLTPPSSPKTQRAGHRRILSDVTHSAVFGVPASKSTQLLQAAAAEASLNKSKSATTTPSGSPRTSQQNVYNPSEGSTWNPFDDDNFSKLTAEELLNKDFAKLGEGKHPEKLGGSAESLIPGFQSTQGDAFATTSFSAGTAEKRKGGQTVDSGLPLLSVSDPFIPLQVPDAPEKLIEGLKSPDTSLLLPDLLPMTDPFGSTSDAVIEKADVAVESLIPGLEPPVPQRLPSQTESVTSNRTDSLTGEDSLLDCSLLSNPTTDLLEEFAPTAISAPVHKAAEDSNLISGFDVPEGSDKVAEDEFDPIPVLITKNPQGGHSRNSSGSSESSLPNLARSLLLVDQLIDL
LIM domain kinase 1 (Homo sapiens), sequence (P53667 whole entry, looked up, the tested form may be a part): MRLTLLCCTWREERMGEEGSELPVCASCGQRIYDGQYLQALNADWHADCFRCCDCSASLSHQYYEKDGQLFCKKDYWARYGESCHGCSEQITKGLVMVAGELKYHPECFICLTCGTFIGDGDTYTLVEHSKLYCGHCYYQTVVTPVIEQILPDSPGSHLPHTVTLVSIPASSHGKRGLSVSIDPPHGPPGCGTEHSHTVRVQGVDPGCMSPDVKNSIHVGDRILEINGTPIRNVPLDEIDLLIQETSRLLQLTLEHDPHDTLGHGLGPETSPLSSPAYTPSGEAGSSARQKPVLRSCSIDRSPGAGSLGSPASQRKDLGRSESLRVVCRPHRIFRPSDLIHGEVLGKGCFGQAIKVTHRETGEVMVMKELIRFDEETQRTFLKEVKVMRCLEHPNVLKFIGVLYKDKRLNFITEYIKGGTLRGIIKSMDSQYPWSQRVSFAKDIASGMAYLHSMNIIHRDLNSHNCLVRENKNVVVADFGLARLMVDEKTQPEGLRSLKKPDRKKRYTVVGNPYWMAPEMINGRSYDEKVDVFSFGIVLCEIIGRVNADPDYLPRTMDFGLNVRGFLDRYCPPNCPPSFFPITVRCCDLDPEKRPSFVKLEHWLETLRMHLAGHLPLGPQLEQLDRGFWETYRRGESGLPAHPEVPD
Ribosomal protein S6 kinase alpha-4 (Homo sapiens), sequence (O75676 whole entry, looked up): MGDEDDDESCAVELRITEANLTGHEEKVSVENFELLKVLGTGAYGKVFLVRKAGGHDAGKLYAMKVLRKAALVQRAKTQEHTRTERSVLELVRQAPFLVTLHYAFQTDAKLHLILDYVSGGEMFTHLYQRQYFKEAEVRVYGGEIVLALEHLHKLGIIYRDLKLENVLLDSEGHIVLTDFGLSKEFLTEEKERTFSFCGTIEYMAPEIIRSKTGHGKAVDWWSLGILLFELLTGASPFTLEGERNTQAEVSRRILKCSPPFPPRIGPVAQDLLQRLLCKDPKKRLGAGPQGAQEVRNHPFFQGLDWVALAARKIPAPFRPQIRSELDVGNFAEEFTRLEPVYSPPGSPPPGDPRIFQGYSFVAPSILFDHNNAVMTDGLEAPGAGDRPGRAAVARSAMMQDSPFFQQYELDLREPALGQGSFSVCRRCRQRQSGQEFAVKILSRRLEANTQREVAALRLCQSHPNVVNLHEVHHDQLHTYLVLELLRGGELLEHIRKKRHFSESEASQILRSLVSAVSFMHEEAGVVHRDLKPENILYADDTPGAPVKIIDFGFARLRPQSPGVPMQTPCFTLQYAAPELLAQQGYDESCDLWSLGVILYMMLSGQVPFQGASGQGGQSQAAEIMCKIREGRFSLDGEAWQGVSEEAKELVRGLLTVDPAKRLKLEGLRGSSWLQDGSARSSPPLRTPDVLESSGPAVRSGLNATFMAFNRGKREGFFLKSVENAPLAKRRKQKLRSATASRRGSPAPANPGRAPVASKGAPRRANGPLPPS
Bridging integrator 3 (Homo sapiens), sequence (Q9NQY0 whole entry): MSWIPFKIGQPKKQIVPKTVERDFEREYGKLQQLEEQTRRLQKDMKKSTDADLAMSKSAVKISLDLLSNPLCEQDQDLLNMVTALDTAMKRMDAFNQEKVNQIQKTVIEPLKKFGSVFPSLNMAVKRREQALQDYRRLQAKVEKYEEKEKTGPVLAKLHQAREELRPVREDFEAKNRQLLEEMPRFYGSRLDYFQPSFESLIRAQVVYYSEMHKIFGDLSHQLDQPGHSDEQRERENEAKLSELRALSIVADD
RuvB-like 1 (Homo sapiens), sequence (Q9Y265 whole entry): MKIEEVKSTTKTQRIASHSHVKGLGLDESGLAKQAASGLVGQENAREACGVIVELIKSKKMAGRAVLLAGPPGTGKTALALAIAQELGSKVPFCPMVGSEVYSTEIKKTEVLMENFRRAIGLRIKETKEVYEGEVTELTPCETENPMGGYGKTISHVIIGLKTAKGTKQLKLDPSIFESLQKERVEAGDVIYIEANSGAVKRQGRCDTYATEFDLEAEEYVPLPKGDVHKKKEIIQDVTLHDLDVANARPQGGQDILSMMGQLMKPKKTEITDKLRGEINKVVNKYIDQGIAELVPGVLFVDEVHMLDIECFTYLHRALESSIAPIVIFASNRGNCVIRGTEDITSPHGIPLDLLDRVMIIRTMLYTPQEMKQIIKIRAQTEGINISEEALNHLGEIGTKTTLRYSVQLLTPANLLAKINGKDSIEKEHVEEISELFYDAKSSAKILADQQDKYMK

As for `COc1cc(O)c2c(c1)/C=C/C[C@H](O)[C@H](O)C(=O)/C=C\C[C@H](C)OC2=O`, the Activity in test [1] was 1.4%.
Consider `C=CC(=O)Nc1ccccc1Nc1nc(Nc2ccc(N3CCN(CCOCCOCCOCCNC(=O)CCCC[C@@H]4SC[C@@H]5NC(=O)N[C@@H]54)CC3)cc2)ncc1Cl`, for which the outcome in test [2], in [3], in test [4], in [5], in test [6] and in test [7] was Active. Moreover, the result in test [8], in [9], in [10], in [11], in [12] and in test [13] was Active. In addition, the result in test [14], in test [15], in test [16], in test [17] and in test [18] was Active.
